T cruzi inh – T. cruzi replication inhibition; T. cruzi beta-gal in NIH3T3, luminescence, 90 h; AID 1885; 300,000 compounds, 1.4% hits; inhibition, % (no concentration beside the values);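 active = mean inhibition across valid replicates above about 55%, limit read from the data; inconclusive = mean below that limit but half or more replicates reach it; inactive = mean below it, under half of replicates reach it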;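 also: signal also drops with host cell toxicity which is not excluded here; higher percent means less beta-gal luminescence so fewer parasites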
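Read-out: Parasite load inhibition, % | Test system: Mouse NIH/3T3 fibroblasts infected with β-gal-expressing T. cruzi Tulahuen C4 | Amount: 5,000 cells/well | Medium: DMEM, 2% fetal bovine serum | Signal: GalScreen β-gal luminescence, detergent lysis, 60 min | Timing: 3 h attach, ≥90 h co-culture | Also added: Tulahuen C4 trypomastigotes, 5000/well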
CSC inhib – cancer stem cell inhibition; cancer stem cell-like cells viability, luminescence; inhibition, % at 7.5 µM; 300,000 compounds, 1.1% hits; in the data active = inhibition above about 75%; inconclusive = no clear call, values can overlap the other calls; tested in HMLE shEcad cells
Beta cell apopt – blocks beta cell apoptosis; INS-1E cytokine-induced death, ATP luminescence, 48 h; percent of positive-control rescue, neutral wells zero; protection from apoptosis, % (no concentration beside the values); 300,000 compounds, 0.8% hits; AID 435005;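 active = Every replicate reaches about 75%, or at least half do and their mean reaches it too, limit read from the data; inconclusive = At least half of replicates reach the limit but their mean does not; inactive = Under half of replicates reach the limit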;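 also: higher means more ATP so stronger rescue from cytokine killing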
Calb FLC – C. albicans growth modulation with fluconazole; 300,000 compounds, 0.57% hits; C. albicans CaCi-2 + fluconazole, Alamar Blue growth, 48 h; growth inhibition, % (test concentration not listed);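 active = growth inhibition above about 58% in most replicates, limit read from the data, passing the limit was not always enough; inconclusive = exactly half the replicates above a set limit; inactive = most replicates below a set limit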;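 also: all wells also contain fluconazole at 8 µg/ml as a sub-toxic cotreatment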
Mdm2-MdmX inh – human Mdm2/MdmX binding inhibition; O15151+Q00987; inhibition, % at 8 µM; SaOS-2 split-luciferase Mdm2/MdmX complementation, luminescence; 330,000 compounds, 3% hits;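 active = inhibition of at least 50% at 8 µM in the primary screen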
Target sequence (O15151 whole entry, looked up): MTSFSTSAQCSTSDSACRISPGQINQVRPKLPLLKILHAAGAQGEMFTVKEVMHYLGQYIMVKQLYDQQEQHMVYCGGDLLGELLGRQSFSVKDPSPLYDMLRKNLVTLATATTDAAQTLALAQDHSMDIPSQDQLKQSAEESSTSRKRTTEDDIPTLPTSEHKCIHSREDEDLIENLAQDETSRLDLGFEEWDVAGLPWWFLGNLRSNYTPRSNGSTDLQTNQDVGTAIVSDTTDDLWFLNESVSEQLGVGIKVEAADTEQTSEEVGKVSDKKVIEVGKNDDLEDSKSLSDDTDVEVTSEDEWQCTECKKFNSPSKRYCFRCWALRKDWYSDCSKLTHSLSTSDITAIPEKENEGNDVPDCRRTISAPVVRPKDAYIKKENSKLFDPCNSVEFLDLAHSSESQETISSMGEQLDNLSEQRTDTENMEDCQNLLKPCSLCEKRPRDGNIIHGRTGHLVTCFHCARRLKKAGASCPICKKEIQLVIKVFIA
Target sequence (Q00987 whole entry, looked up): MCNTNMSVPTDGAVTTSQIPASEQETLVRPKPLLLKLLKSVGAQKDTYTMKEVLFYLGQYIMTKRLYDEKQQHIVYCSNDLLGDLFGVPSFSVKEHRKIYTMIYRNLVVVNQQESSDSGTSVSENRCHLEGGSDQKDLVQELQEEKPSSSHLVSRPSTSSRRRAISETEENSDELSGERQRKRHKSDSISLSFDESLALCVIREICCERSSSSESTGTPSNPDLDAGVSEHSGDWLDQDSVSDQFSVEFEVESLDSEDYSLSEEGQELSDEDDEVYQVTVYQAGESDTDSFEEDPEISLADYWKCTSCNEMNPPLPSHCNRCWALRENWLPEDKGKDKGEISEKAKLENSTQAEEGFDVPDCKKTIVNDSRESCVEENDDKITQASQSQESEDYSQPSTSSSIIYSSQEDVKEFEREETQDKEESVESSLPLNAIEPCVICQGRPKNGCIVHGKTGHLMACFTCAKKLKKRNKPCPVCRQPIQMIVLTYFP
NLRP3 yeast inh – blocks the NALP3 inflammasome reconstituted in yeast. AID 2825. Yeast reconstituted NLRP3/ASC/caspase-1, beta-gal luminescence, 24 h. 330,000 compounds, 0.39% hits. inhibition, % at 10 µM;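 active = inhibition of 50% or more; inactive = inhibition below 50%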
Mdm2 MdmX conf – human Mdm2/MdmX binding inhibition, confirmed. shares compounds with Mdm2-MdmX inh. luminescent assay. inhibition, % at 8 µM. 10,000 compounds, 55% hits. AID 489028; in the data active = inhibition above about 40%
Full FLuc ctr – inhibits full-length luciferase, flagging false Mdm2/MdmX hits; shares compounds with Mdm2-MdmX inh; SaOS-2 full-length luciferase counterscreen, luminescence; inhibition, % at 8 µM; 6,200 compounds, 77% hits; AID 504607;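 active = mean inhibition at 8 µM reaching about 37%, which flags the compound as non-specific, limit read from the data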;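 also: p53-null SaOS-2 cells with luciferase driven by a doxycycline-inducible promoter; compound on cells about two nights before reading with doxycycline added after day one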
Each line names hits and unclear results; the compound was inactive in the other large screens (follow-up assays come after a bar, where shown). Sampled rows, rich in hits. Any-hit rate of the full collection: about 5.3%.

CC1CCc2c(sc3nc(CSc4n[nH]c(N)n4)[nH]c(=O)c23)C1 (centres undefined)	none
NC(=O)CC(NC(=O)Cc1ccc(Br)cc1)c1ccc(NCCc2ccc(Cl)cc2)c([N+](=O)[O-])c1 (centres undefined)	none (no result: CSC inhib, Beta cell apopt)
COc1ccc(NC(=O)c2[nH]c(C)c(C(C)=O)c2C)cc1S(=O)(=O)N1CCOCC1	none
Cc1ccc(C)c(N2CCN(CCCNC(=O)CCC(=O)N3CCOc4ccc(Cl)cc43)CC2)c1	Mdm2-MdmX inh 78.0 | Mdm2 MdmX conf 42.6 | Full FLuc ctr 55.8
Cc1cc(Nc2ccc([N+](=O)[O-])cc2)c2ccccc2n1	Mdm2-MdmX inh 93 | Mdm2 MdmX conf 70 | Full FLuc ctr 55
COc1cc(OC)c(C2=NOC(C(=O)NCc3cccs3)C2)cc1Cl (centres undefined)	Mdm2-MdmX inh 54 | Mdm2 MdmX conf 51 | Full FLuc ctr 59
COc1ccc(C2c3[nH]c4ccccc4c3CCN2CCCn2cccn2)c(F)c1 (centres undefined)	none
Cc1nc(N2CCC(C)CC2)c2c(C)c(C(=O)Nc3cccc(C(F)(F)F)c3)sc2n1	none
COc1cc(-c2cc(C(=O)N(C)Cc3ccccc3)c3ccccc3n2)cc(OC)c1OC	Mdm2-MdmX inh 62 | Mdm2 MdmX conf 46 | Full FLuc ctr 76
CC(=O)c1c(C)[nH]c(C(=O)Nc2nc(-c3ccc(-c4ccccc4)cc3)cs2)c1C	T cruzi inh 69, Mdm2-MdmX inh 87 | Mdm2 MdmX conf 44 | Full FLuc ctr 100
O=C(C#Cc1ccccc1)c1cccc([N+](=O)[O-])c1	Mdm2-MdmX inh 88 (no result: CSC inhib, Beta cell apopt) | Mdm2 MdmX conf inactive
CCc1cc(-c2[nH]ncc2-c2nc3ccccc3n2C)c(O)cc1O	none
O=C(NC(=S)Nc1nc(-c2cccc([N+](=O)[O-])c2)cs1)c1ccccc1Cl	none
CSC1=NC(C)(C)C=C(/C=C/c2ccc(Cl)cc2)N1	Calb FLC inconclusive, Mdm2-MdmX inh 54 | Mdm2 MdmX conf inactive
Cn1c(Cc2ccccc2)nnc1SCC(=O)Nc1ccc2c(c1)OCO2	none
O=C(C1=C(O)C(=O)N(Cc2ccco2)C1c1cccc(O)c1)c1ccco1 (centres undefined)	none (no result: Beta cell apopt)
C[C@H](NC(=O)c1[nH]cnc1C(=O)Nc1ccc(Cl)cc1)c1ccccc1	Mdm2-MdmX inh 60.7 (no result: T cruzi inh, Calb FLC) | Mdm2 MdmX conf inactive | Full FLuc ctr 68.2
Cc1cc(C)cc(NC(=O)[C@H](Cc2c[nH]c3ccccc23)NC(=O)[C@@H]2Cc3ccccc3CN2)c1	Mdm2-MdmX inh 60 | Mdm2 MdmX conf inactive
O=S(=O)(c1ccc(Cl)c(NC(=S)N/N=C/c2ccc(O)cc2)c1)N1CCOCC1	none
CC1(C)[C@@H](O)CC[C@]2(C)[C@H]3C(=O)C=C4[C@@H]5C[C@@](C)(C(=O)O)CC[C@]5(C)CC[C@@]4(C)[C@]3(C)CC[C@@H]12	none
CS(=O)(=O)c1ccc(NC(=O)c2ccc3c(c2)S(=O)(=O)N=C2CCCCCN23)cc1	none (no result: Calb FLC)
CC1(C)C(=O)C2(CCCCC2)C(=O)OC1C(=O)c1ccccc1 (centres undefined)	none
O=C(N/N=C/c1cc(Br)ccc1O)c1ccccc1Cl	Calb FLC 89.1, Mdm2-MdmX inh 65.9 | Mdm2 MdmX conf 68.8 | Full FLuc ctr inactive
COc1ccc(-c2csc3ncnc(Cl)c23)cc1	none
CCCNC(=O)c1ccc2c(=O)c(O)c(-c3ccsc3)[nH]c2c1	Mdm2-MdmX inh 57 | Mdm2 MdmX conf inactive
O=C(COC(=O)c1ccc(S(=O)(=O)N2CCCC2)cc1)Nc1ccc(F)cc1F	none
Cn1c(SCC(=O)Nc2ccc(F)cc2)nc2c([nH]c3ccccc32)c1=O	Mdm2-MdmX inh 91.4 | Mdm2 MdmX conf 46.1 | Full FLuc ctr 90.5
COc1ccc(C(=O)O/N=C(\N)c2ccc(OC)c(OC)c2)c(OC)c1	Mdm2-MdmX inh 74.5 | Mdm2 MdmX conf inactive
Cc1ccc(NC(=O)CSC2=C(C#N)C(c3ccco3)C3=C(CC(C)(C)CC3=O)N2)cc1 (centres undefined)	Mdm2-MdmX inh 51.0 (no result: CSC inhib) | Mdm2 MdmX conf inactive
CC(C)Cn1c(N)c(C(=O)NCC2CCCO2)c2nc3ccccc3nc21 (centres undefined)	Mdm2-MdmX inh 52 | Mdm2 MdmX conf inactive
Cc1cccc(CS(=O)(=O)c2ncc(Cl)c(C(=O)Nc3c(C)cccc3C)n2)c1	Mdm2-MdmX inh 94 (no result: CSC inhib, Beta cell apopt) | Mdm2 MdmX conf 86 | Full FLuc ctr 51
Cc1cc(C(C)(C)C)cc(C)c1Cn1c2[n+](c3ccc(C(F)(F)F)cc31)CCCCC2	T cruzi inh 58.8, Beta cell apopt 86.4, Mdm2-MdmX inh 72.0 | Mdm2 MdmX conf 47.8 | Full FLuc ctr 49.6
COc1cc(/C=C(/C(=O)c2cccs2)c2nc3ccccc3[nH]2)cc(OC)c1O	CSC inhib 77, Mdm2-MdmX inh 91 | Mdm2 MdmX conf 91 | Full FLuc ctr 62
COc1ccc2sc(N(CCCN(C)C)C(=O)c3ccc(S(=O)(=O)N4CCc5ccccc5C4)cc3)nc2c1	T cruzi inh 57, CSC inhib 91, Mdm2-MdmX inh 100 (no result: Beta cell apopt) | Mdm2 MdmX conf 99 | Full FLuc ctr 55
CCOC(=O)c1c(NC(=O)COC(=O)Cc2ccccc2[N+](=O)[O-])sc(C(=O)N(C)C)c1C	none
COc1cccc(/C=C2/Sc3ccc(C(=O)NCCN4CCCC4)cc3NC2=O)c1	Mdm2-MdmX inh 58 (no result: Beta cell apopt) | Mdm2 MdmX conf inactive
CC(=O)Nc1ccc(NC(=O)C(C)OC(=O)CCCc2c[nH]c3ccccc23)cc1 (centres undefined)	none
Cc1ccc(S(=O)(=O)c2nc(S(C)(=O)=O)sc2N2CCC(C)CC2)cc1	Mdm2-MdmX inh 53 | Mdm2 MdmX conf inactive
C=CC[C@@H](CC(=O)N[C@H](CO)Cc1ccccc1)C(=O)NC[C@H](OC(=O)[C@@H](CC=C)Cc1ccc(F)cc1)c1ccccc1	Mdm2-MdmX inh 58.8 (no result: T cruzi inh, Calb FLC) | Mdm2 MdmX conf 55.2 | Full FLuc ctr 61.6
CC(C)(C)/C=N/NC(=O)C1CC1	none
C/C(=C\[C@@H](NP(=O)(c1ccccc1)c1ccccc1)c1ccccc1)CO[Si](c1ccccc1)(c1ccccc1)C(C)(C)C	Mdm2-MdmX inh 75.6 | Mdm2 MdmX conf inactive
O=c1cc(CN2CCOCC2)c2cc(Cl)ccc2o1	none
CCOC(=O)C1(CCc2ccccc2)CCN(Cc2cnc(N(C)C)s2)CC1	none
FC(F)(F)c1cccc(Cn2c3[n+](c4ccc(C(F)(F)F)cc42)CCCCC3)c1	none
CCOc1ccc2nc(N/C(N)=N/C(=S)Nc3cccc(OC)c3)nc(C)c2c1	none
CCO[C@@H]1OC(C(=O)N2CCOCC2)=C[C@H](C2CC2)[C@H]1CCCO	none
COc1ccc(C(=O)O/N=C(\N)c2ccccc2Cl)cc1OC	Mdm2-MdmX inh 85.9 | Mdm2 MdmX conf 44.0 | Full FLuc ctr 112.2
COc1ccc(CNC(=S)Nc2ccc(OC)cc2)cc1	none
Cc1nc2ccc(F)cc2cc1C(=O)NCC1CCCO1 (centres undefined)	none (no result: CSC inhib, Beta cell apopt, Mdm2-MdmX inh, NLRP3 yeast inh)
CC(=O)N(C(C)=O)n1c(C)nc2sc3c(c2c1=O)CCCC3	Mdm2-MdmX inh 72.5 | Mdm2 MdmX conf 79.5 | Full FLuc ctr 45.5
COc1ccc(/C=C2\SC(=S)N(CCC(=O)N3CCCCC3)C2=O)cc1	Mdm2-MdmX inh 64 | Mdm2 MdmX conf 46 | Full FLuc ctr 90
